{"source": "paper PMC9563295", "about": "(Journal of the American Chemical Society, 2022)", "note": "Numbered stars: 1 amine (or outer) side, 2 acyl side, 3 side chain; on linkers, the order of the positions; unused ones are H or OH. Bridge positions count the residues as written; N and C are the ends. Square brackets hold non-standard residues; d marks the D form. Peptide text beside a SMILES is read from it. ξ: configuration not given here. ξβ3hPhg = O=C(CC(N[*:1])c1ccccc1)[*:2]; ξPhg = NC(C(=O)O)c1ccccc1; βAla = NCCC(=O)O"}
{"system": "not listed separately", "assay": "Serum stability assay", "assay_type": "in vitro ADME", "conditions": "human serum, 37 °C; mutant vs parent L2β or D4β", "in_short": "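Test peptides (parents plus Ala, backbone-shortening and sidechain-deletion mutants) incubated in human serum at 37 °C for up to 72 h. Percentage of remaining peptide over time estimated by LC/MS, and half-life (t1/2) derived from the decay.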"}
{"smiles": "CC(C)[C@@H]1NC(=O)[C@H](CCCNC(=N)N)NC(=O)[C@H](Cc2ccc(O)cc2)NC(=O)[C@H](C(C)C)NC(=O)[C@H](C(C)C)NC(=O)[C@H](CCCNC(=N)N)NC(=O)[C@H](CC(=O)O)NC(=O)[C@H](CC(=O)O)NC(=O)[C@H](C)NC(=O)[C@H](Cc2ccc(O)cc2)NC(=O)[C@H](Cc2ccc(O)cc2)NC(=O)[C@H](Cc2ccccc2)NC(=O)[C@@H](Cc2ccc(O)cc2)NC(=O)CSC[C@@H](C(=O)NCC(N)=O)NC(=O)CC(c2ccccc2)NC1=O", "note": "(stereo partly drawn) [D4A.1] ({CH2CO}-[dY]FYYADDRVVYRV[ξβ3hPhg]CG-NH2; thioether N-15)", "fold lower t1/2 than the parent peptide": "26 fold"}
{"smiles": "CC(C)[C@@H]1NC(=O)[C@H](CCCNC(=N)N)NC(=O)[C@H](Cc2ccc(O)cc2)NC(=O)[C@H](C(C)C)NC(=O)[C@H](C(C)C)NC(=O)[C@H](CCCNC(=N)N)NC(=O)[C@H](CC(=O)O)NC(=O)[C@H](CC(=O)O)NC(=O)CCNC(=O)[C@H](Cc2ccc(O)cc2)NC(=O)[C@H](Cc2ccc(O)cc2)NC(=O)[C@H](Cc2ccccc2)NC(=O)[C@@H](Cc2ccc(O)cc2)NC(=O)CSC[C@@H](C(=O)NCC(N)=O)NC(=O)[C@H](C)NC1=O", "note": "[D4A.2] ({CH2CO}-[dY]FYY[βAla]DDRVVYRVACG-NH2; thioether N-15)", "fold lower t1/2 than the parent peptide": "2.6 fold"}
{"smiles": "CC(C)[C@@H]1NC(=O)[C@H](CCCNC(=N)N)NC(=O)[C@H](Cc2ccc(O)cc2)NC(=O)[C@H](C(C)C)NC(=O)[C@H](C(C)C)NC(=O)[C@H](CCCNC(=N)N)NC(=O)[C@H](CC(=O)O)NC(=O)[C@H](CC(=O)O)NC(=O)CNC(=O)[C@H](Cc2ccc(O)cc2)NC(=O)[C@H](Cc2ccc(O)cc2)NC(=O)[C@H](Cc2ccccc2)NC(=O)[C@@H](Cc2ccc(O)cc2)NC(=O)CSC[C@@H](C(=O)NCC(N)=O)NC(=O)CC(c2ccccc2)NC1=O", "note": "(stereo partly drawn) [D4α.1] ({CH2CO}-[dY]FYYGDDRVVYRV[ξβ3hPhg]CG-NH2; thioether N-15)", "fold lower t1/2 than the parent peptide": "2 fold"}
{"smiles": "CC(C)C[C@@H]1NC(=O)[C@H](C)NC(=O)[C@H](CC(C)C)NC(=O)[C@H](Cc2ccc(O)cc2)NC(=O)CSC[C@@H](C(=O)NCC(N)=O)NC(=O)[C@H](Cc2ccc(O)cc2)NC(=O)[C@H](CC(C)C)NC(=O)[C@H](Cc2ccc(O)cc2)NC(=O)[C@H](CCCNC(=N)N)NC(=O)[C@H](CC(N)=O)NC(=O)[C@@H]2CCCN2C(=O)[C@H](C)NC(=O)[C@H](CCCNC(=N)N)NC(=O)[C@H](CCCNC(=N)N)NC(=O)[C@H](C)NC(=O)[C@H](Cc2ccc(O)cc2)NC1=O", "note": "[L2A] ({CH2CO}-YLALYARRAPNRYLYCG-NH2; thioether N-16)", "fold lower t1/2 than the parent peptide": "approximately 10 fold"}
{"target": "hEGFR (Homo sapiens, UniProt P00533)", "sequence (P00533 25-1210)": "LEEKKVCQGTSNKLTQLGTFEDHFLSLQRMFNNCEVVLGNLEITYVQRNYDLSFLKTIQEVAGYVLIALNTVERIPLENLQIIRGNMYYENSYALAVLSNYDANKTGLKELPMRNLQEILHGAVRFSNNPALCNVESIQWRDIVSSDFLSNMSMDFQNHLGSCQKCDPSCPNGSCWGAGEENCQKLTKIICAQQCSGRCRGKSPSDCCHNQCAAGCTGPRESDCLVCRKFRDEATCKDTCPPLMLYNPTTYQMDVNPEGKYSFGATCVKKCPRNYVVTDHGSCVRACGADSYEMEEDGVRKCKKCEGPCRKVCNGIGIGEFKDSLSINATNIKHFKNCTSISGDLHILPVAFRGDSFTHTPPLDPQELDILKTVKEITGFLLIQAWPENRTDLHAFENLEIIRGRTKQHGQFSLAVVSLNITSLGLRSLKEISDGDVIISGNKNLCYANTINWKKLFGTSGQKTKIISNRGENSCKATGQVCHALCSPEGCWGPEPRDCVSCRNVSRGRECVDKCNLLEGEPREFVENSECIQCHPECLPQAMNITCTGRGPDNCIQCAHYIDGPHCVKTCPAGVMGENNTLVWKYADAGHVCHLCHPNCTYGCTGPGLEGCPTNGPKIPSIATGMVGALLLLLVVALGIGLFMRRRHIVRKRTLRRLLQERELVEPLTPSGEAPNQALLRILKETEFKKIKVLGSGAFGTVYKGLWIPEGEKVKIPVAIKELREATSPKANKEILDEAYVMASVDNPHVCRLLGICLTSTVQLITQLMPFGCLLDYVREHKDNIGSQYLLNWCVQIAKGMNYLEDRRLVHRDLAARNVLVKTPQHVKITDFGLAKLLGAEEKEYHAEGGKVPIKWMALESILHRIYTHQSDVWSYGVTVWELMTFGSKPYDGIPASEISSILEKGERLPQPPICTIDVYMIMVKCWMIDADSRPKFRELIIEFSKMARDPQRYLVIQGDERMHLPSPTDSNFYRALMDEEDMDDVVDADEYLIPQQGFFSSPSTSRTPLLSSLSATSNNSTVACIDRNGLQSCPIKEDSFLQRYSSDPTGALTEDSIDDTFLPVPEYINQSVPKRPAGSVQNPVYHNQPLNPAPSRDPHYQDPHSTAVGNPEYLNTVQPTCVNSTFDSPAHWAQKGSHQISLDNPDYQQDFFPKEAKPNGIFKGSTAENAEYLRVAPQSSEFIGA", "assay": "Binding kinetics analysis by surface plasmon resonance", "conditions": "KD compared with 2D and 18D"}
{"smiles": "CC(C)[C@@H]1NC(=O)[C@H](CCCNC(=N)N)NC(=O)[C@H](Cc2ccc(O)cc2)NC(=O)[C@H](C(C)C)NC(=O)[C@H](C(C)C)NC(=O)[C@H](CCCNC(=N)N)NC(=O)[C@H](CC(=O)O)NC(=O)[C@H](CC(=O)O)NC(=O)CCNC(=O)[C@H](Cc2ccc(O)cc2)NC(=O)[C@H](Cc2ccc(O)cc2)NC(=O)[C@H](Cc2ccccc2)NC(=O)[C@@H](Cc2ccc(O)cc2)NC(=O)CSC[C@@H](C(=O)NCC(N)=O)NC(=O)CC(c2ccccc2)NC1=O", "note": "(stereo partly drawn) [D4β] ({CH2CO}-[dY]FYY[βAla]DDRVVYRV[ξβ3hPhg]CG-NH2; thioether N-15)", "fold stronger binding affinity in comparison with 2D and 18D": "approximately 10 fold"}
{"smiles": "CC(C)C[C@@H]1NC(=O)CC(c2ccccc2)NC(=O)[C@H](CC(C)C)NC(=O)[C@H](Cc2ccc(O)cc2)NC(=O)CSC[C@@H](C(=O)NCC(N)=O)NC(=O)[C@H](Cc2ccc(O)cc2)NC(=O)[C@H](CC(C)C)NC(=O)[C@H](Cc2ccc(O)cc2)NC(=O)[C@H](CCCNC(=N)N)NC(=O)[C@H](CC(N)=O)NC(=O)[C@@H]2CCCN2C(=O)CC(c2ccccc2)NC(=O)[C@H](CCCNC(=N)N)NC(=O)[C@H](CCCNC(=N)N)NC(=O)CC(c2ccccc2)NC(=O)[C@H](Cc2ccc(O)cc2)NC1=O", "note": "(stereo partly drawn) [L2β, ^AcYL^βXLY^βXRR^βXPNRYLYCG-NH2] ({CH2CO}-YL[ξβ3hPhg]LY[ξβ3hPhg]RR[ξβ3hPhg]PNRYLYCG-NH2; thioether N-16)", "fold stronger binding affinity in comparison with 2D and 18D": "approximately 10 fold"}
{"target": "hEGF–hEGFR interaction (Homo sapiens, UniProt P00533)", "sequence (P00533 25-645 limits assumed)": "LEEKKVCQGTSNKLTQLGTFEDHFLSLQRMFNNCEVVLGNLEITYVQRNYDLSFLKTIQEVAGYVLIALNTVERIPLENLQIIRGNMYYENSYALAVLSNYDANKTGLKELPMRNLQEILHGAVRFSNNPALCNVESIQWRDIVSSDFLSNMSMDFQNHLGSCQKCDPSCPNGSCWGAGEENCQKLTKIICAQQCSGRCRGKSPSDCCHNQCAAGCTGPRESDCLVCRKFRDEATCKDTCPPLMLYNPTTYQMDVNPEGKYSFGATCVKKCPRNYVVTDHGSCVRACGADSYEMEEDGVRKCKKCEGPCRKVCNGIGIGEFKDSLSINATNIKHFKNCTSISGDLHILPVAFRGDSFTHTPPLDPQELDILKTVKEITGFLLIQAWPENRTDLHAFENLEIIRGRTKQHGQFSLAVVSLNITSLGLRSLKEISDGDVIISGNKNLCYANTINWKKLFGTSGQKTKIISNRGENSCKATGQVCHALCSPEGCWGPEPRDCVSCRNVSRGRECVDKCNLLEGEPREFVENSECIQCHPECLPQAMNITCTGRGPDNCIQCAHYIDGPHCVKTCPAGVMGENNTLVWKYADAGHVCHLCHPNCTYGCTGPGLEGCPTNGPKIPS", "assay": "hEGFR inhibition assay using AlphaLISA", "assay_type": "biochemical", "conditions": "not given"}
{"smiles": "CC(C)C[C@H](NC(=O)CNC(=O)[C@H](CCCNC(=N)N)NC(=O)CC(NC(=O)[C@@H]1CSCC(=O)N[C@H](Cc2ccc(O)cc2)C(=O)N[C@@H](C(C)C)C(=O)N[C@@H](Cc2ccc(O)cc2)C(=O)N1)c1ccccc1)C(=O)N[C@@H](CC(=O)O)C(=O)N1CCC[C@H]1C(=O)N[C@@H](CCCNC(=N)N)C(=O)N[C@@H](CC(C)C)C(=O)N[C@@H](CO)C(=O)N[C@@H](CCCNC(=N)N)C(=O)N[C@@H](Cc1ccccc1)C(=O)N[C@@H](CO)C(=O)NCC(N)=O", "note": "(stereo partly drawn) [D2β, ^AcyVYC^βXRGLDPRLSRFSG-NH2] ({CH2CO}-[dY]VYC[ξβ3hPhg]RGLDPRLSRFSG-NH2; thioether N-4)", "PPI inhibitory activity against hEGF–hEGFR interaction (in words)": "no inhibitory activity"}
{"smiles": "CC(C)[C@@H]1NC(=O)[C@H](CCCNC(=N)N)NC(=O)[C@H](Cc2ccc(O)cc2)NC(=O)[C@H](C(C)C)NC(=O)[C@H](C(C)C)NC(=O)[C@H](CCCNC(=N)N)NC(=O)[C@H](CC(=O)O)NC(=O)[C@H](CC(=O)O)NC(=O)[C@H](C)NC(=O)[C@H](Cc2ccc(O)cc2)NC(=O)[C@H](Cc2ccc(O)cc2)NC(=O)[C@H](Cc2ccccc2)NC(=O)[C@@H](Cc2ccc(O)cc2)NC(=O)CSC[C@@H](C(=O)NCC(N)=O)NC(=O)[C@H](C)NC1=O", "note": "[D4A] ({CH2CO}-[dY]FYYADDRVVYRVACG-NH2; thioether N-15)", "PPI inhibitory activity against hEGF–hEGFR interaction (in words)": "complete loss of the activity"}
{"smiles": "CC(C)[C@@H]1NC(=O)[C@H](CCCNC(=N)N)NC(=O)[C@H](Cc2ccc(O)cc2)NC(=O)[C@H](C(C)C)NC(=O)[C@H](C(C)C)NC(=O)[C@H](CCCNC(=N)N)NC(=O)[C@H](CC(=O)O)NC(=O)[C@H](CC(=O)O)NC(=O)CNC(=O)[C@H](Cc2ccc(O)cc2)NC(=O)[C@H](Cc2ccc(O)cc2)NC(=O)[C@H](Cc2ccccc2)NC(=O)[C@@H](Cc2ccc(O)cc2)NC(=O)CSC[C@@H](C(=O)NCC(N)=O)NC(=O)C(c2ccccc2)NC1=O", "note": "(stereo partly drawn) [D4α, ^AcyFYYGDDRVVYRVXCG-NH2] ({CH2CO}-[dY]FYYGDDRVVYRV[ξPhg]CG-NH2; thioether N-15)", "PPI inhibitory activity against hEGF–hEGFR interaction (in words)": "complete loss of the activity"}
{"target": "hEGF–hEGFR interaction (Homo sapiens, UniProt P00533)", "assay": "hEGFR inhibition assay using AlphaLISA", "assay_type": "biochemical", "conditions": "mutant vs parent L2β, D3β or D4β", "units": {"fold increase of IC50 compared to the parent peptide": "fold"}}
{"smiles": "CC(C)[C@@H]1NC(=O)[C@H](CCCNC(=N)N)NC(=O)[C@H](Cc2ccc(O)cc2)NC(=O)[C@H](C(C)C)NC(=O)[C@H](C(C)C)NC(=O)[C@H](CCCNC(=N)N)NC(=O)[C@H](CC(=O)O)NC(=O)[C@H](CC(=O)O)NC(=O)CCNC(=O)[C@H](Cc2ccc(O)cc2)NC(=O)[C@H](Cc2ccc(O)cc2)NC(=O)[C@H](Cc2ccccc2)NC(=O)[C@@H](Cc2ccc(O)cc2)NC(=O)CSC[C@@H](C(=O)NCC(N)=O)NC(=O)CCNC1=O", "note": "[D4βG] ({CH2CO}-[dY]FYY[βAla]DDRVVYRV[βAla]CG-NH2; thioether N-15)", "fold increase of IC50 compared to the parent peptide": 2.2}
{"smiles": "CC(C)C[C@@H]1NC(=O)CC(c2ccccc2)NC(=O)[C@H](CC(C)C)NC(=O)[C@H](Cc2ccc(O)cc2)NC(=O)CSC[C@@H](C(=O)NCC(N)=O)NC(=O)[C@H](Cc2ccc(O)cc2)NC(=O)[C@H](CC(C)C)NC(=O)[C@H](Cc2ccc(O)cc2)NC(=O)[C@H](CCCNC(=N)N)NC(=O)[C@H](CC(N)=O)NC(=O)[C@@H]2CCCN2C(=O)CC(c2ccccc2)NC(=O)[C@H](CCCNC(=N)N)NC(=O)[C@H](CCCNC(=N)N)NC(=O)C(c2ccccc2)NC(=O)[C@H](Cc2ccc(O)cc2)NC1=O", "note": "(stereo partly drawn) [L2α.2, ^AcYL^βXLYXRR^βXPNRYLYCG-NH2] ({CH2CO}-YL[ξβ3hPhg]LY[ξPhg]RR[ξβ3hPhg]PNRYLYCG-NH2; thioether N-16)", "fold increase of IC50 compared to the parent peptide": 460}
{"smiles": "CC(C)C[C@@H]1NC(=O)CC(c2ccccc2)NC(=O)[C@H](CC(C)C)NC(=O)[C@H](Cc2ccc(O)cc2)NC(=O)CSC[C@@H](C(=O)NCC(N)=O)NC(=O)[C@H](Cc2ccc(O)cc2)NC(=O)[C@H](CC(C)C)NC(=O)[C@H](Cc2ccc(O)cc2)NC(=O)[C@H](CCCNC(=N)N)NC(=O)[C@H](CC(N)=O)NC(=O)[C@@H]2CCCN2C(=O)CC(c2ccccc2)NC(=O)[C@H](CCCNC(=N)N)NC(=O)[C@H](CCCNC(=N)N)NC(=O)CCNC(=O)[C@H](Cc2ccc(O)cc2)NC1=O", "note": "(stereo partly drawn) [L2βG.2, ^AcYL^βXLY^βGRR^βXPNRYLYCG-NH2] ({CH2CO}-YL[ξβ3hPhg]LY[βAla]RR[ξβ3hPhg]PNRYLYCG-NH2; thioether N-16)", "fold increase of IC50 compared to the parent peptide": 1270}
